Bioassay records as filed in PubChem BioAssay.
HNF4A DNA FP: change in binding of human HNF4A to DNA, primary screen, biochemical, fluorescence polarization, FITC-DNA; Hepatocyte nuclear factor 4-alpha (Homo sapiens), P41235; 1 h; activity change, % at 10 µM; 360,000 compounds, 0.3% hits; in the data active = activity change above about 30%, passing the limit was not always enough
PKA-R1A act: activators of PKA-R1A holoenzyme, primary screen, biochemical, fluorescence polarization, Cy5-IP20, bovine R1A, mouse PKAc | cAMP-dependent protein kinase type I-alpha regulatory subunit (Bos taurus) + … | PKA-R1A dissociation; scaled: DMSO 0%, 113 µM cGMP 100% | activation, % at 11.4 µM | 340,000 compounds, 0.083% hits | AID 504707, 2011;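 active = percent activation above the mean of all tested compounds plus 3 SD, cut at about 19% in these data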;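 also: higher means more PKAc released from R1A so a rise in polarization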
Rpn11 block: Rpn11 (PSMD14) deubiquitinase inhibitors, primary screen, biochemical, fluorescence polarization, uHTS; 26S proteasome non-ATPase regulatory subunit 14 (Homo sapiens), O00487; human 26S proteasome, Ub4-pepOG fluorescence polarization; 20S core pre-blocked with epoxomicin; calls only at 20 µM; 360,000 compounds, 0.59% hits; AID 588493, 2011;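 active = inhibition at 20 µM, scaled to each plate's controls, above about 33%, limit read from the data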
Target sequence (O00487 whole entry, looked up): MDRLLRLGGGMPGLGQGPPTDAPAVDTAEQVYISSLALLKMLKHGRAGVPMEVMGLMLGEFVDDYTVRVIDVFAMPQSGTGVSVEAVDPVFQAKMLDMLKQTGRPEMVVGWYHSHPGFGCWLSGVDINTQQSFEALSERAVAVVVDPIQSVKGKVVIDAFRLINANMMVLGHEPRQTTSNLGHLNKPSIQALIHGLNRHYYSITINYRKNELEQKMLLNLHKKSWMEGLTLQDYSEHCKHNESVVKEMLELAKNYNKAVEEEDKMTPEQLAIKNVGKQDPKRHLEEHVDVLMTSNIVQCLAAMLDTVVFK
CSN deneddyl inh: inhibitors of CSN-mediated cullin deneddylation, primary screen, biochemical, fluorescence polarization, uHTS; COP9 signalosome complex subunit 5 (Homo sapiens), Q92905; Purified CSN, SCF-Nedd8-OG deneddylation; inhibition, % at 12.5 µM; 360,000 compounds, 0.38% hits; AID 651999, 2013;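 active = pattern-corrected inhibition above about 35%, with an unprinted fluorescence ratio check between 0.5 and 1.5, limit read from the data, passing the limit was not always enough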;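 also: 0% = enzyme with substrate and 100% = substrate without enzyme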
Target sequence (Q92905 whole entry, looked up, one chain of several): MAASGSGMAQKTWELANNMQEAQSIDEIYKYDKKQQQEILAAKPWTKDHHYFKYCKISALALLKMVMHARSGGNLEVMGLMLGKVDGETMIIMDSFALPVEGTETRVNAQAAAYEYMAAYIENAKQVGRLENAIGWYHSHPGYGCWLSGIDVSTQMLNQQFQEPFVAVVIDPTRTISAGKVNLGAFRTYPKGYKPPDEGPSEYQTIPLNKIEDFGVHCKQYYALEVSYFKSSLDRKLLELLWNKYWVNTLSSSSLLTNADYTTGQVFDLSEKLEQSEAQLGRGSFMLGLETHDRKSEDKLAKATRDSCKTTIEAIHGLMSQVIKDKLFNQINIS
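Test system: purified human Csn5 enzyme expressed in HEK293T cells. Amount: 0.24 nM enzyme. Reagent: SCFSkp2-Nedd8OG substrate at 10 nM final. Schedule: 90 min incubation of compound, enzyme and substrate at room temperature. Detection: fluorescence polarization. Read-out: % inhibition of substrate cleavage by Csn5.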
PKA-R2B activ: activators of PKA-R2B holoenzyme, primary screen, biochemical, fluorescence polarization, Cy5-IP20, human; PKA-R2B holoenzyme dissociation; R2B truncated from residue 108, S112A mutant; 0% DMSO only, 100% 113 µM cGMP; activation, % at 11.4 µM; 340,000 compounds, 0.079% hits; cAMP-dependent protein kinase catalytic subunit beta (Homo sapiens) + cAMP-dependent …;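 active = activation above a cutoff set at the mean over all compounds plus 3 SD, cut at about 18% in these data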;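 also: higher means more holoenzyme dissociation and a rise in polarization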
TPT1 inh: Candida albicans TPT1 enzyme inhibitors, primary screen, biochemical, fluorescence polarization | recombinant caTPT1, FP RNA substrate dephosphorylation | inhibition, % at 5 µM | 300,000 compounds, 0.81% hits | AID 1962, 2009;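 active = inhibition above the mean of all tested compounds plus 3 SD, set per screening campaign, cut at about 24% in these data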;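 also: plate controls were DMSO alone for no effect and ferristatin control at 100 nM for full effect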
caTPT1 confirm: Candida albicans TPT1 inhibitors, confirmation, biochemical, fluorescence polarization, triplicate. recombinant caTPT1, RNase T1 coupled. shares compounds with TPT1 inh. inhibition, % at 5 µM. 2,400 compounds, 74% hits;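 active = inhibition above the primary screen limit, the mean inhibition of all tested compounds plus 3 SD, cut at about 25% in these data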
RNase T1 inh: RNase T1 inhibitors, counter-screen for TPT1 inhibitor project, biochemical, fluorescence polarization; shares compounds with TPT1 inh; RNase T1 cleavage, 1536-well; inhibition, % at 5 µM; 2,400 compounds, 83% hits; AID 2153, 2009;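 active = inhibition above the solvent-only control well mean plus 3 SD, limit set per screening run, cut at about 23% in these data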;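 also: plate controls were DMSO wells with enzyme for no effect and wells without RNase T1 for full effect; inhibitors block cleavage so intact labeled substrate keeps polarization high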
Numbers without * were called inactive; i = inactive; / = no result shown. Compounds with a hit are over-represented: about 1.6% of the library has one in this group of screens.

SMILES	HNF4A DNA FP	PKA-R1A act	Rpn11 block	CSN deneddyl inh	PKA-R2B activ	TPT1 inh	caTPT1 confirm	RNase T1 inh
CCOC(=O)C1=CCN(S(=O)(=O)c2cccc(Cl)c2)C1c1cccc(F)c1 (stereo unspecified)	-1	/	i	-2	/	/	/	/
CC[n+]1c(/C=C/Nc2ccccc2)oc2ccccc21	29	-5	i	17	-8	38*	52*	64*
CC(C)C(C(=O)NCc1ccccc1)N(C)Cc1ccc(Cl)c(Cl)c1 (stereo unspecified)	3	/	/	-3	/	/	/	/
Cc1oc(-c2ccccc2Cl)nc1CN1CCCC1c1ccc(F)cc1 (stereo unspecified)	7	-8	i	3	-12	3	/	/
Cc1ccc(NC(=O)COC(=O)COc2cccc3c2OC(C)(C)C3)cc1C	-2	-12	i	-2	-8	0	/	/
CN(C)c1ccc(/C=C/c2nc3ccccc3c(=O)n2-c2ccc(C(=O)O)cc2)cc1	151	-2	/	-76	14	144*	159*	143*
O=C(Nc1ccc(NC(=O)C2CCCCC2)nc1)c1cccs1	0	7	i	-6	-4	0	/	/
COc1ccc(C2C(C#N)=C(N)N(c3cccnc3)C3=C2C(=O)CCC3)cc1Cn1cc([N+](=O)[O-])cn1 (stereo unspecified)	28	4	i	5	-3	37*	43*	55*
C=CCn1c(=O)/c(=C\c2ccccn2)s/c1=C(/C#N)C(=O)NCC1CCCO1 (stereo unspecified)	7	-1	/	1	-8	10	/	/
CCN1C(=O)/C(=C/C=C2\C=CN(CC)c3ccccc32)SC1=S	2	5	i	4	0	2	/	/
O=C(O)/C=C/c1cn(-c2ccccc2)nc1-c1ccc(-c2ccc([N+](=O)[O-])cc2)o1	-16	-12	/	12	-8	69*	84*	91*
O=C(c1cccs1)n1nc(-c2cccnc2)nc1NCc1ccco1	2	-1	i	0	-12	/	/	/
c1ccc(Nc2ncnc3[nH]ncc23)cc1	6	/	i	2	/	-4	/	/
O=C(O)Cn1cc(/C=c2/sc3nc4ccccc4n3c2=O)c2ccccc21	28	-2	i	5	-3	39*	28*	37*
O=[N+]([O-])c1ccc2c(c1)CNc1ccccc1O2	1	-10	i	4	-13	-3	/	/
CCCCc1nc2ccccc2c(N)c1CCC (tested in a mixture with another compound)	-2	-6	i	-4	-11	40*	4	5
Cc1cc2nc(-c3ccccc3)c(CC(C)(C)C)n2c(C)c1Br	2	/	i	3	/	/	/	/
O=C(c1ccccc1)C1Oc2ccccc2C2CC(c3cccs3)=NN12 (stereo unspecified)	3	-10	i	4	-2	-3	/	/
N=c1oc2cc(O)ccc2cc1C(=O)Nc1ccc(Cl)cc1	34	-3	i	5	-7	50*	70*	80*
N#Cc1c(Sc2ncc(C(F)(F)F)cc2Cl)nsc1C/C=N\OCc1c(F)cccc1Cl	11	-2	/	20	0	36*	20	33*
CC(=Nc1ccc(O)cc1)c1sc2ccccc2c1O	19	-5	i	35	-15	55*	65*	80*
COc1ccc(C2CC(c3cccs3)=NN2c2ccc(C=O)cc2)cc1 (stereo unspecified)	/	/	/	/	/	65*	67*	72*
CC1=C(C(=O)OCC2CCCO2)C(c2ccc(F)cc2)NC(=O)N1 (stereo unspecified)	0	-8	i	-15	6	1	/	/
COc1ccccc1CNC(=O)c1ccc(CS(=O)(=O)c2ccc(C)cc2)o1	-3	-7	i	0	2	3	/	/
CCOC(=O)C1=C(C)NC(SCC(=O)OC)=C(C#N)C1c1ccc(C(=O)OC)cc1 (stereo unspecified)	2	7	i	6	-4	0	/	/
SMILES	HNF4A DNA FP	PKA-R1A act	Rpn11 block	CSN deneddyl inh	PKA-R2B activ	TPT1 inh	caTPT1 confirm	RNase T1 inh
CCc1ccc(N2CN(Cc3ccco3)CNC2=S)cc1	-1	3	i	2	1	-3	/	/
COc1ccc(S(=O)(=O)N(C)C[C@H]2OCc3cn(nn3)CCCC(=O)N([C@H](C)CO)C[C@@H]2C)cc1	1	5	i	2	1	/	/	/
Cc1ccc(Cn2cc(/C=N/Nc3ccc([N+](=O)[O-])cn3)c3ccccc32)cc1	54*	3	i	25	6	51*	34*	44*
COc1cccc(/C=C2\SC(=S)N(NC(=O)c3ccncc3)C2=O)c1	2	0	i	6	-16	1	/	/
O=C(O)c1ccccc1-c1ccc(/C=c2\sc3nc4cc(Br)cnc4n3c2=O)o1	-5	7	/	186*	-4	84*	131*	122*
O=C(N/N=C/c1c(O)ccc2ccccc12)C(=O)N1CCCC1	7	-11	i	4	-3	/	/	/
NC(=O)C1CCN(C(=O)c2ccc([N+](=O)[O-])cc2NC(=O)c2cccs2)CC1	1	1	i	-1	-1	-5	/	/
COc1ccccc1/C=C/C=C1\Oc2c(ccc(O)c2CN(C)C)C1=O	58	2	/	60	-2	32*	33*	45*
CCc1ccc(C(=O)C(C)OC(=O)c2cccc(S(=O)(=O)N3CCOCC3)c2)cc1 (stereo unspecified)	6	-2	i	0	-1	1	/	/
N=c1c2c(ncn1CCCO)Oc1c(ccc3ccccc13)C2c1ccccc1 (stereo unspecified)	2	-10	i	0	-11	-5	/	/
Cc1nnc(N2CCCC(C(=O)NCc3cccc(F)c3)C2)c2nn(-c3ccccc3)c(C)c12 (stereo unspecified)	10	1	i	5	10	8	/	/
